Results of several laboratories.
Read-out: cell growth or viability

| SMILES | cell line | method | time | IC50 [nM] |
| --- | --- | --- | --- | --- |
| NCCOc1cc(C(=O)Nc2cc(OCCN3CCCC3)c3ccccc3n2)nc(C(=O)Nc2cc(OCCN3CCCC3)c3ccccc3n2)c1 | WI-38 | ATP luminescence | 72 h | 500 |
| COc1cccc(Oc2ccccc2NC(=O)[C@H](C)NC(=O)c2cccc3ccccc23)c1 | NCI-H358 |  |  | 1800 |
| COc1cc(Nc2nccc(-c3cnn4nc(OC)ccc34)n2)cc(C(F)(F)F)c1 | KARPAS-299 | ATP luminescence |  | 200 |
| O=C(Nc1ccc(Cl)cc1)c1ccc([N+](=O)[O-])o1 | NHBE | resazurin | 96 h | 21400 |
| Cc1cc(C)cc(COc2cc3c(cc2OCc2cc(C)cc(C)c2)[C@H]2C[C@](O)(Cc4cn(Cc5ccc(S(C)(=O)=O)cc5)nn4)C[C@H](C)N2CC3)c1 | ASPC1 | MTT |  | 537 |
| CC(C)=CCC[C@](C)(O)[C@H]1CC[C@]2(C)[C@@H]1[C@H](O)C[C@@H]1[C@@]3(C)CC[C@H](O[C@@H]4O[C@H](CO)[C@@H](O)[C@H](O)[C@H]4O[C@@H]4O[C@H](CO)[C@@H](O)[C@H](O)[C@H]4O)C(C)(C)[C@@H]3CC[C@]12C | NCI-H358 | MTT | 72 h | > 100000 |
| NCc1cc2c(-c3ccccc3)n[nH]c2c(Nc2ccccc2)n1 | WI-38 | MTS | 48 h | > 10000 |
| CCCCCCCCCc1ccc(C(=O)Nc2cc(C)ccc2C(=O)OC)cc1 | RPE |  |  | > 120000 |
| CN1CCN(c2ccc3nc(-c4c(N)c5c(F)cccc5[nH]c4=O)[nH]c3c2)CC1 | RT-4 | MTT | 5 days | 100 |
| Nc1ccn([C@@H]2O[C@H](CO)[C@@H](O)C2(F)F)c(=O)n1 | ASPC1 | MTT |  | 65 |
| CCN1CCN(c2ccc(Nc3cc(N(C)C(=O)Nc4c(Cl)c(OC)cc(OC)c4Cl)ncn3)cc2)CC1 | AN3-CA | ATP luminescence | 96 h | 39.9 |
| Cc1cc(C)cc(COc2cc3c(cc2OCc2cc(C)cc(C)c2)[C@H]2C[C@](O)(Cc4cn(Cc5ccncc5)nn4)C[C@H](C)N2CC3)c1 | ASPC1 | MTT |  | 525 |
| COc1ccc(CCc2cc(C(=O)c3cc(OC)c(OC)c(OC)c3)c(N)s2)cc1 | Molt4/C8 |  |  | > 10000 |
| Cc1cccc(-n2ncc(Br)c(Br)c2=O)c1 | NHBE | resazurin | 96 h | 1610 |
| CCn1c(=O)c(-c2ccc(-c3cncs3)cc2Cl)cc2cnc(Nc3ccc(N4CCN(C)CC4)cc3)nc21 | HPAF-II | MTT | 24 h | 7900 |
| C=C(C)C(=O)Nc1ccc(-c2c(-c3ccc(Oc4nccc(C)n4)c(F)c3)c3c(N)ncnc3n2C)cc1 | RT-4 | ATP luminescence | 96 h | 617 |
| C=CC(=O)Nc1cc(Nc2nccc(-c3cn(C4CC4)c4ccccc34)n2)c(OC)cc1N(C)CCN(C)C | HCC827 | ATP luminescence | 72 h | 3.3 |
| CC(C)C[C@H](NC(=O)[C@H](Cc1ccccc1)NC(=O)c1cnccn1)B(O)O | DV-90 | ATP luminescence |  | 13 |
| CCN1C(=O)N(c2c(F)c(OC)cc(OC)c2F)Cc2cnc3[nH]c(CN4CCOCC4)cc3c21 | AN3-CA | ATP luminescence | 96 h | 40.9 |
| NCCOc1cc(C(=O)Nc2cc(OCCN)c3ccccc3n2)nc(C(=O)Nc2cc(OCCN)c3ccccc3n2)c1 | WI-38 | ATP luminescence | 72 h | 11100 |
| CC(C)c1ccc(C2C(C#N)=C3N=C(N)c4ccccc4N3C3=C2C(=O)CCC3)cc1 (stereo not drawn) | HMC3 | imaging |  | 49100 |

| SMILES | cell line | method | time | IC50 [nM] |
| --- | --- | --- | --- | --- |
| O=c1c(O)c(-c2ccc(O)c(O)c2)oc2cc(O)cc(O)c12 | RT-4 | ATP luminescence | 72 h | 92400 |
| NCCOc1cc(NC(=O)c2cc(OCc3c[nH]nn3)cc(C(=O)Nc3cc(OCCN)c4ccccc4n3)n2)nc2ccccc12 | WI-38 | ATP luminescence | 72 h | 39700 |
| Cc1cc(C)cc(COc2cc3c(cc2OCc2cc(C)cc(C)c2)C2CC(O)(Cc4cn(CCCCCCOc5cccc6c5C(=O)N(C5CCC(=O)NC5=O)C6=O)nn4)CC(C)N2CC3)c1 (stereo not drawn) | ASPC1 | MTT |  | 880 |
| NCCCOc1cc(NC(=O)c2cc(OCCN)cc(C(=O)Nc3cc(OCCCN)c4ccccc4n3)n2)nc2ccccc12 | WI-38 | ATP luminescence | 72 h | 10600 |
| Cc1cc(C)cc(COc2cc3c(cc2OCc2cc(C)cc(C)c2)[C@H]2C[C@](O)(Cc4cn(Cc5ccc(C#N)cc5)nn4)C[C@H](C)N2CC3)c1 | ASPC1 | MTT |  | 632 |
| [Cl-].[Cl-].[Ti+4].c1cc[cH-]c1.c1cc[cH-]c1 | CAKI-1 | XTT | 72 h | > 200000 |
| NCCCOc1cc(NC(=O)c2cc(OCc3c[nH]nn3)cc(C(=O)Nc3cc(OCCCN)c4ccccc4n3)n2)nc2ccccc12 | WI-38 | ATP luminescence | 72 h | > 40000 |
| c1csc([I+]c2cccs2)c1 | LS174T | trypan blue | 48 h | ~2500 |
| Clc1ccc(COc2cncc(-c3cnn(C4CCNCC4)c3)c2)c(Cl)c1 | HMC3 | imaging |  | 5180 |
| COc1cc(C(=O)c2cc(CCc3ccc(C)cc3)sc2N)cc(OC)c1OC | Molt4/C8 |  |  | > 10000 |
| Cc1nc(Nc2ncc(C(=O)Nc3c(C)cccc3Cl)s2)cc(N2CCN(CCO)CC2)n1 | ASPC1 | MTT |  | 380 |
| Cc1cc(C)cc(COc2cc3c(cc2OCc2cc(C)cc(C)c2)C2CC(O)(Cc4cn(CCC(=O)Nc5cccc6c5C(=O)N(C5CCC(=O)NC5=O)C6=O)nn4)CC(C)N2CC3)c1 (stereo not drawn) | ASPC1 | MTT |  | 3290 |
| N=C(Nc1ccccc1)c1cc2c(-c3ccccc3)n[nH]c2c(Nc2ccccc2)n1 | WI-38 | MTS | 48 h | 1430 |
| Cc1cc(C)cc(COc2cc3c(cc2OCc2cc(C)cc(C)c2)C2CC(O)(Cc4cn(CCCCCCNC(=O)CNc5ccc6c(c5)C(=O)N(C5CCC(=O)NC5=O)C6=O)nn4)CC(C)N2CC3)c1 (stereo not drawn) | ASPC1 | MTT |  | > 5000 |
| NCCOc1cc(NC(=O)c2cc(OCc3ccc(F)cc3)cc(C(=O)Nc3cc(OCCN)c4ccccc4n3)n2)nc2ccccc12 | WI-38 | ATP luminescence | 72 h | 4900 |
| C/C=C/C(=O)Nc1ccc(Cn2cc(C[C@@]3(O)C[C@@H]4c5cc(OCc6cc(C)cc(C)c6)c(OCc6cc(C)cc(C)c6)cc5CCN4[C@@H](C)C3)nn2)cc1 | ASPC1 | MTT |  | 553 |
| NCCCOc1cc(NC(=O)c2cccc(C(=O)Nc3cc(OCCCN)c4ccccc4n3)n2)nc2ccccc12 | WI-38 | ATP luminescence | 72 h | 1600 |
| CNc1ncc2cc(-c3ccc(-c4cccc(C)n4)cc3Cl)c(=O)n(C[C@H]3OC[C@H](N)CO3)c2n1 | HPAF-II | MTT | 24 h | 30200 |
| O=C(Nc1cc(OCCN2CCCC2)c2ccccc2n1)c1cc(OCc2ccc(F)cc2)cc(C(=O)Nc2cc(OCCN3CCCC3)c3ccccc3n2)n1 | WI-38 | ATP luminescence | 72 h | 11400 |
| C=CC(=O)Nc1ccc(CCn2cc(C[C@@]3(O)C[C@@H]4c5cc(OCc6cc(C)cc(C)c6)c(OCc6cc(C)cc(C)c6)cc5CCN4[C@@H](C)C3)nn2)cc1 | ASPC1 | MTT |  | 536 |
| O=c1c(O)c(-c2cc(O)c(O)c(O)c2)oc2cc(O)cc(O)c12 | RT-4 | ATP luminescence | 72 h | 72700 |
